Test results as given in ChEMBL document CHEMBL2424622, “Development of amino-pyrimidine inhibitors of c-Jun N-terminal kinase (JNK): kinase profiling guided optimization of a 1,2,3-benzotriazole lead” (Bioorg Med Chem Lett, 2013).

Tests used:
[1] = molecular target: T1, Serine/threonine-protein kinase 36 (Homo sapiens) (UniProt Q9NRP7); experiment: Competitive binding affinity to STK36 (unknown origin) at 10 uM in presence of ATP relative to control
T1 sequence (whole entry): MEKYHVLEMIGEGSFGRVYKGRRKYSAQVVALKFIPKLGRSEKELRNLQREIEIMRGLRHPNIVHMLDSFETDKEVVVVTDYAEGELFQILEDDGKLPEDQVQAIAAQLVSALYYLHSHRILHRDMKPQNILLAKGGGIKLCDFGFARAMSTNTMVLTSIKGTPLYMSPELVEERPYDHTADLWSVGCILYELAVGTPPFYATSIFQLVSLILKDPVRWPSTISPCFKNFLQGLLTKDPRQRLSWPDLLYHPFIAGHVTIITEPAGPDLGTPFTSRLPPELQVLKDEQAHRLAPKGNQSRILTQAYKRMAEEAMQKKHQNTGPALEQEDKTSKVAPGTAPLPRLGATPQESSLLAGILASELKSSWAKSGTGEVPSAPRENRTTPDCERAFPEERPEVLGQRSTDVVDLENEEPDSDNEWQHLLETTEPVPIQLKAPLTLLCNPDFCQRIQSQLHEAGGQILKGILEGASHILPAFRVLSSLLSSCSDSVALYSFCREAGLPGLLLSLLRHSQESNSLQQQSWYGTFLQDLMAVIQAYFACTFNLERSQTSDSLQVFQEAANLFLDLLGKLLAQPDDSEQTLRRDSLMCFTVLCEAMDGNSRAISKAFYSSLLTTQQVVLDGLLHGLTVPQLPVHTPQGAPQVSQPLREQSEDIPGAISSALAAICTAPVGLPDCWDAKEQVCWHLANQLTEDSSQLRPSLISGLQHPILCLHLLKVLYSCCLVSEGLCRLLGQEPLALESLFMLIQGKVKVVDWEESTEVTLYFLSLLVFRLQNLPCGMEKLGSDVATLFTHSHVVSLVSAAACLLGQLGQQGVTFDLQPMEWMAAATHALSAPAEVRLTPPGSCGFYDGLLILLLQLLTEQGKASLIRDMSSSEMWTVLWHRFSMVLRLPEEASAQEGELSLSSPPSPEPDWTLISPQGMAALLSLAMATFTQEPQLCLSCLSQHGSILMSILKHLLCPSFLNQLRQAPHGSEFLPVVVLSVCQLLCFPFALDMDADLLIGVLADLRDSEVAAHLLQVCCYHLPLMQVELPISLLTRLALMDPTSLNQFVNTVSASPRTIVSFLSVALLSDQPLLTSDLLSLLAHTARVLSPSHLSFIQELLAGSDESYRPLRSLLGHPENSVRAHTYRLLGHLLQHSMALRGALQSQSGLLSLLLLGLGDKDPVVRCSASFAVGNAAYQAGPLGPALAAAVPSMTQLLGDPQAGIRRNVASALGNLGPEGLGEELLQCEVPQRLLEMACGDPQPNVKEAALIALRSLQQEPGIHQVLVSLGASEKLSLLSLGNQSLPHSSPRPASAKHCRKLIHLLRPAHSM
In short: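 In vitro ATP-site competition binding assay across a diverse panel of 128 kinases, with each compound tested at a single concentration. Kinase binding is expressed relative to control.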

[2] = molecular target: Receptor tyrosine-protein kinase erbB-2 (Homo sapiens) (UniProt P04626); experiment: Competitive binding affinity to ERBB2 (unknown origin) at 10 uM in presence of ATP relative to control
In short: (§1)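 In vitro ATP-site competition binding assay, part of profiling against a diverse panel of 128 kinases. Each compound was tested at a single concentration of 10 µM. Kinome selectivity was summarized as S15 selectivity scores.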

[3] = molecular target: Ephrin type-A receptor 4 (Homo sapiens) (UniProt P54764); experiment: Competitive binding affinity to EPHA4 (unknown origin) at 10 uM in presence of ATP relative to control; in short: as §1
[4] = molecular target: Leukocyte tyrosine kinase receptor (Homo sapiens) (UniProt P29376); experiment: Competitive binding affinity to LTK (unknown origin) at 10 uM in presence of ATP relative to control; in short: as §1
[5] = molecular target: Dual specificity protein kinase CLK3 (Homo sapiens) (UniProt P49761); experiment: Competitive binding affinity to CLK3 (unknown origin) at 10 uM in presence of ATP relative to control
[6] = molecular target: Mitogen-activated protein kinase 1 (Homo sapiens, UniProt P28482); experiment: Competitive binding affinity to ERK2 (unknown origin) at 10 uM in presence of ATP relative to control; in short: as §1
[7] = molecular target: Calcium/calmodulin-dependent protein kinase type II subunit gamma (Homo sapiens) (UniProt Q13555); experiment: Competitive binding affinity to CAMK2G (unknown origin) at 10 uM in presence of ATP relative to control
[8] = molecular target: Tyrosine-protein kinase Fes/Fps (Homo sapiens) (UniProt P07332); experiment: Competitive binding affinity to FES (unknown origin) at 10 uM in presence of ATP relative to control; in short: as §1
Sequence of Tyrosine-protein kinase Fes/Fps (Homo sapiens) (P07332 whole entry): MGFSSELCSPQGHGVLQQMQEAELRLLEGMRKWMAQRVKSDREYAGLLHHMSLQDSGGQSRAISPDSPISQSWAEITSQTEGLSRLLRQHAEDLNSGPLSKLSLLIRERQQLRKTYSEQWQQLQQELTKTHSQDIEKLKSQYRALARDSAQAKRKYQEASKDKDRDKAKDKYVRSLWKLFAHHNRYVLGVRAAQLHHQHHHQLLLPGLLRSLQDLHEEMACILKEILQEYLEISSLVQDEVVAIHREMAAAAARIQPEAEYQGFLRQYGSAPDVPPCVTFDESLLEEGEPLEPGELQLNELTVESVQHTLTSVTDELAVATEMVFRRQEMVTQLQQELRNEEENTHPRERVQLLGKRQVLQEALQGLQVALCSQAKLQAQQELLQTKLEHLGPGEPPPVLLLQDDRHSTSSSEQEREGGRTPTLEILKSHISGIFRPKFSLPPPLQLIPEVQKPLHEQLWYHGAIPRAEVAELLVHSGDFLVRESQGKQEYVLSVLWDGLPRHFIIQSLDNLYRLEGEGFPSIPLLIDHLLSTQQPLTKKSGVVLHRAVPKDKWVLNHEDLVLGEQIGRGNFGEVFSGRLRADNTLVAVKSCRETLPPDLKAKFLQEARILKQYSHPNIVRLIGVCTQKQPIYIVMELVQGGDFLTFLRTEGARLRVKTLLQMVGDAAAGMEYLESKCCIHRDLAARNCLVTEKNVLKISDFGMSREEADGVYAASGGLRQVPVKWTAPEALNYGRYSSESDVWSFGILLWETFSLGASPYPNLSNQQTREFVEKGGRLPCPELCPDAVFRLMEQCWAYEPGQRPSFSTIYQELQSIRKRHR

Sequence of Mitogen-activated protein kinase 1 (P28482 whole entry): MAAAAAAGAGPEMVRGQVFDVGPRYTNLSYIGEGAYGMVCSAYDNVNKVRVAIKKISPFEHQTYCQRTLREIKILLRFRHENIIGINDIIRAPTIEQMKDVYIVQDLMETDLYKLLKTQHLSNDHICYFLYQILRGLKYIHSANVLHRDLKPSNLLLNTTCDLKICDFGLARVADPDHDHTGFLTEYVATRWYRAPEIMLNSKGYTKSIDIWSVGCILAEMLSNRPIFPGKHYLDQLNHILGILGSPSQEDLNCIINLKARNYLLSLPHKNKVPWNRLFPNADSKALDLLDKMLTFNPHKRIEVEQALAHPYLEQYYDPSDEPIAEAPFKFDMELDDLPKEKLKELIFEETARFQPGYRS
Sequence of Ephrin type-A receptor 4 (Homo sapiens) (P54764 whole entry): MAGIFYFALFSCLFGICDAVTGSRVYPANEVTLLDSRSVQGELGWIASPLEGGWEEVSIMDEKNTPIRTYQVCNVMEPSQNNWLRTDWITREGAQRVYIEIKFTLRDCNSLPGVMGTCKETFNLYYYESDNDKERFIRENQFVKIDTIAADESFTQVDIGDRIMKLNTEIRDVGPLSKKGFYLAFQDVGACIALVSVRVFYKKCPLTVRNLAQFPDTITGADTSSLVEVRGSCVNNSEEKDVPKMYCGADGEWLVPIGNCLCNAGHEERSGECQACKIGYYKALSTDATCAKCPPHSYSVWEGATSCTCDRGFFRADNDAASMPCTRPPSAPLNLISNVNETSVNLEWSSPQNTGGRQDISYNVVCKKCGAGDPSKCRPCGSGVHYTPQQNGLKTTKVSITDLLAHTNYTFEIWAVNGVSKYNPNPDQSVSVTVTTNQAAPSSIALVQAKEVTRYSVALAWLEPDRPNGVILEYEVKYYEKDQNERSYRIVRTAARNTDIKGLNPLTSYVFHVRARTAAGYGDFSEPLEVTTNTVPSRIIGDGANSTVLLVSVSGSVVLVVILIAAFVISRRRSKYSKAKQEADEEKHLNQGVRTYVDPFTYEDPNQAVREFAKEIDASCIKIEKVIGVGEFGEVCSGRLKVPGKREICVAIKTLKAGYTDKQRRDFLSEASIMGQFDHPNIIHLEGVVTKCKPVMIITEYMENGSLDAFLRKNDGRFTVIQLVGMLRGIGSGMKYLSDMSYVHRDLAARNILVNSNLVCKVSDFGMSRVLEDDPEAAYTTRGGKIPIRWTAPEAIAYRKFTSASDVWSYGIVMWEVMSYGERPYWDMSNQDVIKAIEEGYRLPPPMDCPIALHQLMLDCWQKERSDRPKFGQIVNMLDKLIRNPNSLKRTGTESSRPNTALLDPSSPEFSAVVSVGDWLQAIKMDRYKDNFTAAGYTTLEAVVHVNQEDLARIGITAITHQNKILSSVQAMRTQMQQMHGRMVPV
Sequence of Leukocyte tyrosine kinase receptor (Homo sapiens) (P29376 whole entry): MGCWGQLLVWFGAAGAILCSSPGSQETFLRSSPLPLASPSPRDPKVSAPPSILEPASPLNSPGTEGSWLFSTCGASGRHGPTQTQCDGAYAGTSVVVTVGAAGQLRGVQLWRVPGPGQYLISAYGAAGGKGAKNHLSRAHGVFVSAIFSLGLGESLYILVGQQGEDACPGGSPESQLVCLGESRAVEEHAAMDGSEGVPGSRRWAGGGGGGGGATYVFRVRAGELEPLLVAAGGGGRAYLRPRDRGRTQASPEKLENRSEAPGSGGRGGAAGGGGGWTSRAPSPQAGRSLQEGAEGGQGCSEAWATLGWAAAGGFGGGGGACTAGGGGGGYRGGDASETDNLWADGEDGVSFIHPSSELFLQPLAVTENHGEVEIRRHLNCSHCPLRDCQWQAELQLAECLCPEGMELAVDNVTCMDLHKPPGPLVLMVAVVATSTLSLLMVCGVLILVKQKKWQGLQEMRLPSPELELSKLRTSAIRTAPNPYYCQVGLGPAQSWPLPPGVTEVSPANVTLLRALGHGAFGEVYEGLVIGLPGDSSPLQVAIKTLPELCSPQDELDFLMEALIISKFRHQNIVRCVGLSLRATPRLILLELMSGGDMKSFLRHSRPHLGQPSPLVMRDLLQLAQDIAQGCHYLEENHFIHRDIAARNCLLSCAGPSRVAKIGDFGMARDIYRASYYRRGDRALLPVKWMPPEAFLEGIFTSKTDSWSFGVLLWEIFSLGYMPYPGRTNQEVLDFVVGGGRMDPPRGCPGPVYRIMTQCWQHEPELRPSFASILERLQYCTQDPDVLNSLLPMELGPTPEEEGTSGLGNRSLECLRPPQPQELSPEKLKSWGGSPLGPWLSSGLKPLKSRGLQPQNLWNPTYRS
Sequence of Receptor tyrosine-protein kinase erbB-2 (Homo sapiens) (P04626 whole entry): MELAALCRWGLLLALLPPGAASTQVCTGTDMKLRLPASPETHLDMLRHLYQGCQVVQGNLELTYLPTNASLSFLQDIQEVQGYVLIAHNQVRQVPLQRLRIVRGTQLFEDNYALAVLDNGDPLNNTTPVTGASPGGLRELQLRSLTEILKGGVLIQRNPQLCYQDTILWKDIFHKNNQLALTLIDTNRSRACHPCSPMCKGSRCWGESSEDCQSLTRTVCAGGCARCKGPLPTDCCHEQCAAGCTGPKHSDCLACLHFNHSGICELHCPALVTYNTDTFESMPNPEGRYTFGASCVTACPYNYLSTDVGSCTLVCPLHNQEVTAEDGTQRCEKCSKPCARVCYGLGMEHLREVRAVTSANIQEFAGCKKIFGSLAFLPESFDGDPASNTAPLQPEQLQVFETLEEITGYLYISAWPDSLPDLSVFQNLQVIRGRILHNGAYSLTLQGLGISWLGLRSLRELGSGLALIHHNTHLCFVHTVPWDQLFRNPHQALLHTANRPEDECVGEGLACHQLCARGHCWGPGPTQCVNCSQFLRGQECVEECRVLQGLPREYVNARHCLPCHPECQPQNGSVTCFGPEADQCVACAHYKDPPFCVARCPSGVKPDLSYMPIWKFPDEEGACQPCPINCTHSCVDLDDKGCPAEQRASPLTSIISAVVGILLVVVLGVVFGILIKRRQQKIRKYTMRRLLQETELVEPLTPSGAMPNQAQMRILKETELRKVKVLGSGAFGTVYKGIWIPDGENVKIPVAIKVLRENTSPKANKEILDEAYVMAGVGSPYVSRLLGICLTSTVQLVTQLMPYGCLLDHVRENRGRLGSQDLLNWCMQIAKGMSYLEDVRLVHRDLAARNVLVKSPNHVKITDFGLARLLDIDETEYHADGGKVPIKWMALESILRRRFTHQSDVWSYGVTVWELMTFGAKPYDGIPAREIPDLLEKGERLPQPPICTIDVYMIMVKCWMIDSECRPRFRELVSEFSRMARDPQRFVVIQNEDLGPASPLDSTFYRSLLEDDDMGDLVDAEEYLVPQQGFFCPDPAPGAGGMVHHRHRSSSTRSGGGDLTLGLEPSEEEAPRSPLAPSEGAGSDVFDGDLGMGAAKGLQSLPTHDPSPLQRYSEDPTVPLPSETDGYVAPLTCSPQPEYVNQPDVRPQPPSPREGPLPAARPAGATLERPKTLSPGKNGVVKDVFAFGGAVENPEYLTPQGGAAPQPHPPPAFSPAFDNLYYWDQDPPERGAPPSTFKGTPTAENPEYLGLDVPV
Sequence of Dual specificity protein kinase CLK3 (Homo sapiens) (P49761 whole entry, looked up): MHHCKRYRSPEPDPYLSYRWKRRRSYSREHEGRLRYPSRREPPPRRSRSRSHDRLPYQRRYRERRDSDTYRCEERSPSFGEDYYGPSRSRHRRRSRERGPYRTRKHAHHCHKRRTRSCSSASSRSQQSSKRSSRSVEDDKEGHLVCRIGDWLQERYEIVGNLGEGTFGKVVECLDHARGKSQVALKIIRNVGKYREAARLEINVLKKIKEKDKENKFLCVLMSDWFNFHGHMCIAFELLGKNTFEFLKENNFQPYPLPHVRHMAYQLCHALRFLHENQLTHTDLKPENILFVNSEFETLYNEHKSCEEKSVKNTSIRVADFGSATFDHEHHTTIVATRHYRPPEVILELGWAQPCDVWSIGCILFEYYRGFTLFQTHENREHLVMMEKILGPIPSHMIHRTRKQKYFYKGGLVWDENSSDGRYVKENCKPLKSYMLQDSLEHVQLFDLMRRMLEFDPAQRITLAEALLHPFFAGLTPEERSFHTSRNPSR

Compound | inhibition [1] [%] | inhibition [2] [%] | inhibition [3] [%] | inhibition [4] [%] | inhibition [5] [%] | inhibition [6] [%] | inhibition [7] [%] | inhibition [8] [%]
O[C@H]1CC[C@H](Nc2nccc(-n3ncc4ccccc43)n2)CC1 | 97 | < 50 | < 50 | < 50 | < 50 | < 50 | 80 | < 50
O[C@H]1CC[C@H](Nc2nccc(-n3ccc4ccccc43)n2)CC1 | 84 | < 50 | < 50 | < 50 | < 50 | < 50 | 67 | < 50
O[C@H]1CC[C@H](Nc2nccc(-c3n[nH]c4ccccc34)n2)CC1 | 99 | < 50 | < 50 | 100 | 94 | 82 | 88 | < 50
CS(=O)(=O)CCCOc1cccc2c1ccn2-c1ccnc(N[C@H]2CC[C@H](C(=O)N3CCC(O)CC3)CC2)n1 |  |  |  |  |  | > 85 |  | 

Next, values leading:

inhibition [1] [%] | inhibition [2] [%] | inhibition [3] [%] | inhibition [4] [%] | inhibition [5] [%] | inhibition [6] [%] | inhibition [7] [%] | inhibition [8] [%] | Compound
100 | < 50 | < 50 | < 50 | 94 | < 50 | < 50 | < 50 | N[C@H]1CC[C@H](Nc2nccc(-n3nnc4ccccc43)n2)CC1
96 | < 50 | < 50 | < 50 | 82 | < 50 | 69 | < 50 | O[C@H]1CC[C@H](Nc2nccc(-n3nnc4ccccc43)n2)CC1
95 | < 50 | < 50 | < 50 | < 50 | 86 | < 50 | < 50 | O=C([C@H]1CC[C@H](Nc2nccc(-n3nnc4ccccc43)n2)CC1)N1CCOCC1
